Assay results as given in ChEMBL document CHEMBL3871270, “Structural and Biochemical Characterization of the Interaction of Tubulin with Potent Natural Analogues of Podophyllotoxin” (J Nat Prod, 2016).
Active and inactive are the calls of the source. The rule behind the calls is not given here.

How the values were obtained:
[1] = Cytotoxicity against human A549 cells assessed as decrease in cell viability after 48 hrs by MTT assay; type: functional, cell-based; conditions: A549, 48 h
Method in brief: (§1)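 A549 lung and A2780 ovarian human carcinoma cells were treated for 48 h, and viability was read by MTT assay. IC50 values are given as mean ± standard error of three independent experiments.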

[2] = Cytotoxicity against human A2780 cells assessed as decrease in cell viability after 48 hrs by MTT assay; type: functional, cell-based; conditions: A2780, 48 h; method in brief: as §1
[3] = Cell cycle arrest in human A549 cells assessed as accumulation at G2/M phase at 100 nM after 20 hrs by propidium iodide staining based flow cytometry; type: functional
Method in brief: (§2)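 A549 cells were grown for 20 h with compound across 20 nM to 25 μM. DMSO was the negative control and paclitaxel (30−50 nM) the positive control. The percentage of cells in each cell-cycle phase was determined from flow cytometry DNA histograms.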

[4] = Cell cycle arrest in human A549 cells assessed as decrease in G1 phase population at 100 nM after 20 hrs by propidium iodide staining based flow cytometry; type: functional; method in brief: as §2
Homo sapiens [5] = organism: Homo sapiens; assay: Inhibition of 2-methoxy-5-(2,3,4-trimethoxyphenyl)-2,4,6-cycloheptatrien-1-one binding to colchicine binding site of tubulin (unknown origin) at 10 uM by fluorescence assay
Method in brief: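 Fluorescence emission spectra were recorded at 350 nm excitation for 10 μM purified tubulin plus 10 μM MTC (a colchicine-site probe), with 10 μM test compound. Reference spectra were MTC with tubulin alone and MTC alone. The result is the percent decrease in MTC fluorescence.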

Homo sapiens [6] = organism: Homo sapiens; assay: Inhibition of tubulin assembly (unknown origin) assessed as decrease in pelleted microtubules up to 40 uM after 20 mins
Method in brief: (§3)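 Purified tubulin was assembled at 30 μM, above its 3.3 μM critical concentration, in the presence of compound. The resulting microtubules were pelleted by mild centrifugation to quantify assembly.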

[7] = (§4) Inhibition of 2-methoxy-5-(2,3,4-trimethoxyphenyl)-2,4,6-cycloheptatrien-1-one binding to colchicine binding site of tubulin (unknown origin) by fluorescence spectroscopic analysis; set-up: species or system Homo sapiens
Method in brief: (§5)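 Tubulin binding constants (Kb) were obtained from a competition assay against the colchicine-site fluorescent probe MTC, assuming 1:1 stoichiometry.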

Homo sapiens [8] = organism: Homo sapiens; assay: as §4; method in brief: as §5
A549 [9] = assay: Binding affinity to alpha-tubulin in human A549 cells assessed as induction of microtubule depolymerization by measuring formation of abnormal type 4 spindles at 100 nM after 24 hrs by immunofluorescence microscopy; type: cell-based
Method in brief: (§6)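 A549 cells were exposed to compound or DMSO vehicle for 24 h. They were then stained with DM1A anti-α-tubulin monoclonal antibody for microtubules and Hoechst 33342 for DNA. Cytoplasmic microtubule networks and mitotic spindle morphology, including abnormal type IV ball-shaped spindles, were examined by immunofluorescence microscopy.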

Homo sapiens [10] = organism: Homo sapiens; assay: Binding affinity to tubulin alpha/beta dimer (unknown origin) at 100 uM by STD-NMR method
[11] = Cell cycle arrest in human A549 cells assessed as accumulation at G2/M phase at 25 uM after 20 hrs by propidium iodide staining based flow cytometry; type: functional
Method in brief: (§7)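 A549 cells grown 20 h with compound across 20 nM to 25 μM; DMSO as negative and paclitaxel (30−50 nM) as positive control; DNA content histograms by flow cytometry give percent of cells in each cell cycle phase.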

[12] = Cell cycle arrest in human A549 cells assessed as decrease in G1 phase population at 25 uM after 20 hrs by propidium iodide staining based flow cytometry; type: functional; method in brief: as §7
A549 [13] = assay: Binding affinity to alpha-tubulin in human A549 cells assessed as induction of microtubule depolymerization by measuring formation of abnormal type 4 spindles at 50 uM after 24 hrs by immunofluorescence microscopy; type: cell-based
Method in brief: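 A549 cells exposed 24 h, DMSO vehicle control; microtubules stained with DM1A anti-α-tubulin monoclonal antibody and DNA with Hoechst 33342; cytoplasmic microtubule network and mitotic spindle morphology scored by immunofluorescence microscopy.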

[14] = Cell cycle arrest in human A549 cells assessed as accumulation at G2/M phase at 1 uM after 20 hrs by propidium iodide staining based flow cytometry; type: functional; method in brief: as §2
[15] = Cell cycle arrest in human A549 cells assessed as decrease in G1 phase population at 1 uM after 20 hrs by propidium iodide staining based flow cytometry; type: functional; method in brief: as §2
A549 [16] = assay: Binding affinity to alpha-tubulin in human A549 cells assessed as induction of microtubule depolymerization by measuring formation of abnormal type 4 spindles at 1 uM after 24 hrs by immunofluorescence microscopy; type: cell-based; method in brief: as §6
Homo sapiens [17] = organism: Homo sapiens; assay: Inhibition of tubulin assembly (unknown origin) assessed as decrease in pelleted microtubules up to 30 uM after 20 mins; method in brief: as §3
Homo sapiens [18] = organism: Homo sapiens; assay: Binding affinity to tubulin alpha/beta dimer (unknown origin) at 300 uM by STD-NMR method
Homo sapiens [19] = organism: Homo sapiens; assay: Binding affinity to tubulin alpha/beta dimer (unknown origin) by TR-NOESY NMR spectroscopy

SMILES | IC50 [1] [nM] | IC50 [2] [nM] | Activity [3] | Activity [4] | inhibition (Homo sapiens [5]) | inhibition (Homo sapiens [6]) [%] | Kd [7] [nM] | Kb (Homo sapiens [8]) [×10⁵ /M] | Activity (A549 [9]) | Activity (Homo sapiens [10]) | Activity [11] | Activity [12] | Activity (A549 [13]) | Activity [14] | Activity [15] | Activity (A549 [16]) | inhibition (Homo sapiens [17]) | Activity (Homo sapiens [18]) | Activity (Homo sapiens [19])
COc1cc([C@@H]2c3cc4c(cc3[C@H](OC(C)=O)[C@H]3COC(=O)[C@H]23)OCO4)cc(OC)c1OC | 25 | 34 | Active | Active | 65% | > 80 | 58 | 170 | Active | Active |  |  |  |  |  |  |  |  | 
COc1c2c(cc3c1OCO3)[C@@H](c1ccc3c(c1)OCO3)[C@@H]1C(=O)OC[C@@H]1C2 | 8670 | 12900 |  |  | Active |  |  |  |  |  | Active | Active | Active |  |  |  |  |  | 
COc1cc(C2=C3C(=O)OC[C@@H]3[C@@H](OC(C)=O)c3cc4c(cc32)OCO4)cc(OC)c1OC | 263 | 587 |  |  | 17% |  |  |  |  |  |  |  |  | Active | Active | Active | Active |  | 
COc1cc([C@@H]2c3cc4c(cc3[C@H](O)[C@H]3COC(=O)[C@H]23)OCO4)cc(OC)c1OC [PODOFILOX] | 15 | 18 | 70 to 80% |  | 68% | > 80 | 54 | 185 | Active |  |  |  |  |  |  |  |  | Active | 
COc1ccc([C@@H]2c3cc4c(c(OC)c3C[C@H]3COC(=O)[C@@H]32)OCO4)cc1OC | 33 | 84 | Active | Active | 43% |  | 850 | 11.8 | Active | Active |  |  |  |  |  |  | Active |  | Active
